This passage reports EC50 and IC50 results from ChEMBL document CHEMBL1141180, “Synthesis and antiviral activity of helioxanthin analogues” (J Med Chem, 2005).

Bounds are passed on as bounds.

Test [1] concerns Human alphaherpesvirus 1. Description: Effective concentration to inhibit 50% of herpes simplex virus type 1 replication in a cell culture model. In kind it is functional, organism-based.
The subject of test [2] is Human alphaherpesvirus 2. Briefly: Effective concentration to inhibit 50% of herpes simplex virus type 2 replication in a cell culture model. In kind it is functional, organism-based.
Test [3] deals with Hepatitis B virus. Briefly: Effective concentration to inhibit 50% of hepatitis B virus replication in a cell culture model. In kind it is functional, organism-based.
Test [4] concerns Hepatitis C virus. Description: Effective concentration to inhibit 50% of hepatitis C virus replication in a cell culture model. In kind it is functional, organism-based, Hepacivirus hominis. In short, it runs like this: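 HCV replicon Huh-Luc/neo cells grown to confluence, then treated with varying drug concentrations in DMEM with 10% dFBS for 3 days. Medium was removed and cells lysed in passive lysis buffer, shaken 15 min at room temperature. Lysate was mixed with luciferase substrate and luminescence read immediately as the measure of replicon activity.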

Test [5] in a line: Effective concentration to inhibit 50% of human immunodeficiency virus replication in a cell culture model. In kind it is functional.
For test [6], the system named is Human gammaherpesvirus 4. Description: Effective concentration to inhibit 50% of epstein Barr virus replication in a cell culture model. In kind it is functional, organism-based.
Test [7] has as its system CCRF-CEM. Description: Cytotoxicity against CEM cell lines of human. In kind it is functional. Particulars: read-out: ID50 (the source's name).
Test [8] has as its system MT2. Briefly: Cytotoxicity against MT-2 cell lines of human. In kind it is functional. Particulars: read-out: ID50 (the source's name).

For the compound `Cc1c(C(=O)OCCCO)cc2ccc3c(c2c1-c1ccc2c(c1)OCO2)OCO3`, the EC50 in test [1] is greater than 25 µM; in test [2], greater than 25 µM; in test [3], greater than 10 µM; in test [4] it was greater than 10 µM; in test [5], greater than 10 µM; in test [6], greater than 15 µM. Besides, the IC50 came out at 46 µM in test [7] and 10 µM in test [8].

`COc1ccc(-c2c3c(cc4ccc5c(c24)OCO5)C(=O)NC3=O)cc1OC` returned an EC50 in test [3] of 0.8 µM.

As for `CN(C)C(=O)c1cc2ccc3c(c2c(-c2ccc4c(c2)OCO4)c1C(=O)O)OCO3`, the EC50 in test [1] is greater than 50 µM; in test [2], greater than 50 µM; in test [3] it was greater than 10 µM; in test [4] it was greater than 10 µM; in test [5], greater than 70 µM; in test [6], greater than 20 µM. The IC50 in test [7] stood at 76 µM; in test [8], 70 µM.

In the case of `O=c1[nH][nH]c(=O)c2c(-c3ccc4c(c3)OCO4)c3c4c(cc(I)c3cc12)OCO4`, the EC50 was greater than 40 µM in test [1]; greater than 40 µM in test [2]; greater than 10 µM in test [3]; 10 µM in test [4]; greater than 2 µM in test [5]; greater than 20 µM in test [6]. Moreover, the IC50 is 40 µM in test [7] and 35 µM in test [8].

As for `O=c1[nH][nH]c(=O)c2c(-c3ccc4c(c3)OCO4)c3c4c(cc(Cl)c3cc12)OCO4`, the EC50 was greater than 7 µM in test [1]; greater than 40 µM in test [2]; greater than 20 µM in test [3]; 10 µM in test [4]; greater than 54 µM in test [5]; greater than 20 µM in test [6]. Also, the IC50 turned out to be 38 µM in test [7] and 54 µM in test [8].

As to `O=C(O)c1cc2ccc3c(c2c(-c2ccc4c(c2)OCO4)c1C(=O)O)OCO3`, the EC50 is greater than 50 µM in test [1]; greater than 50 µM in test [2]; greater than 10 µM in test [3]; greater than 10 µM in test [4]; greater than 100 µM in test [5]; greater than 20 µM in test [6]. For the same compound, the IC50 in test [7] and in test [8] was greater than 100 µM in each case.

Turning to `COC(=O)c1c(C(=O)O)cc2ccc3c(c2c1-c1ccc2c(c1)OCO2)OCO3`, the EC50 in test [1] is greater than 50 µM; in test [2] it was greater than 50 µM; in test [3] it was greater than 20 µM; in test [4] it was greater than 10 µM; in test [5], greater than 90 µM; in test [6], greater than 20 µM. Moreover, the figures for the IC50 in test [7] and in test [8] were 74 µM and 90 µM, respectively.

Regarding `O=C1c2cc3ccc4c(c3c(-c3ccc5c(c3)OCO5)c2CN1CCCO)OCO4`, the EC50 in test [1] was 5 µM; in test [2], 7 µM; in test [3], greater than 0.9 µM; in test [4], greater than 10 µM; in test [5] it was greater than 8 µM; in test [6], greater than 20 µM. Further, the IC50 in test [7] was 6 µM; in test [8], 8 µM.

`O=C(O)c1cc2ccc3c(c2c(-c2ccc4c(c2)OCO4)c1COCc1ccccc1)OCO3`: the EC50 in test [1] is greater than 25 µM; in test [2], greater than 25 µM; in test [3] it was greater than 10 µM; in test [4] it was greater than 10 µM; in test [5], greater than 48 µM; in test [6], greater than 20 µM. In addition, the IC50 in test [7] is greater than 50 µM; in test [8], 48 µM.

In the case of `CCOC(=O)c1c(C(=O)OCC)c(-c2ccc3c(c2)OCO3)c2c3c(ccc2c1OC)OCO3`, the EC50 is greater than 50 µM in test [1]; greater than 50 µM in test [2]; greater than 20 µM in test [3]; greater than 10 µM in test [4]; greater than 24 µM in test [5]; greater than 20 µM in test [6]. Further, the IC50 is greater than 100 µM in test [7] and 24 µM in test [8].

On to `O=C(OCc1ccccc1)c1cc2ccc3c(c2c(-c2ccc4c(c2)OCO4)c1COCc1ccccc1)OCO3`, for which the 50% effective concentration (EC50) in test [1] was greater than 50 µM; in test [2], greater than 50 µM; in test [3] it was greater than 10 µM; in test [4], 10 µM; in test [5], greater than 100 µM; in test [6], greater than 20 µM. Besides, the IC50 in test [7] came to 50 µM; in test [8] it was 100 µM.

`CC(=O)NN1Cc2c(cc3ccc4c(c3c2-c2ccc3c(c2)OCO3)OCO4)C1=O`: the EC50 in test [1] was 5 µM; in test [2], 10 µM; in test [3] it was greater than 20 µM; in test [4], greater than 10 µM; in test [5], greater than 7 µM; in test [6], 13 µM. The IC50 in test [7] stood at 40 µM; in test [8], 7 µM.

As to `O=C1c2cc3ccc4c(c3c(-c3ccc5c(c3)OCO5)c2C(=O)N1O)OCO4`, the EC50 is greater than 30 µM in test [1]; greater than 30 µM in test [2]; greater than 10 µM in test [3]; greater than 10 µM in test [4]; greater than 16 µM in test [5]; greater than 5 µM in test [6]. For the same compound, the IC50 in test [7] worked out at 17 µM; in test [8], 16 µM.

Consider `NC(=O)c1cc2ccc3c(c2c(-c2ccc4c(c2)OCO4)c1C(N)=O)OCO3`, for which the EC50 in test [1] is greater than 50 µM; in test [2] it was greater than 50 µM; in test [3] it was greater than 10 µM; in test [4], greater than 10 µM; in test [5] it was greater than 100 µM; in test [6], greater than 20 µM. Moreover, the IC50 in test [7] and in test [8] was greater than 100 µM throughout.

Regarding `CNC(=O)c1cc2ccc3c(c2c(-c2ccc4c(c2)OCO4)c1C(=O)O)OCO3`, the EC50 in test [1] is 12 µM; in test [2], greater than 25 µM; in test [3] it was greater than 10 µM; in test [4], greater than 10 µM; in test [5] it was greater than 26 µM; in test [6], greater than 20 µM. For the same compound, the values for the IC50 in test [7] and in test [8] were 29 µM and 26 µM, respectively.

Regarding `O=C1NCc2c1cc1c(Br)cc3c(c1c2-c1ccc2c(c1)OCO2)OCO3`, the EC50 was 6.5 µM in test [1]; greater than 20 µM in test [2]; greater than 10 µM in test [3]; 10 µM in test [4]; greater than 54 µM in test [5]; greater than 20 µM in test [6]. For the same compound, the IC50 in test [7] is 38 µM; in test [8], 54 µM.

`O=C1OCc2c1cc1c(I)cc3c(c1c2-c1ccc2c(c1)OCO2)OCO3`: the EC50 is greater than 25 µM in test [1]; greater than 25 µM in test [2]; greater than 20 µM in test [3]; greater than 10 µM in test [4]; greater than 80 µM in test [5]; greater than 10 µM in test [6]. Also, the IC50 in test [7] was found to be 70 µM; in test [8] it was 80 µM.

Take `CC(=O)NN1C(=O)c2cc3ccc4c(c3c(-c3ccc5c(c3)OCO5)c2C1=O)OCO4`: the EC50 in test [1] is greater than 40 µM; in test [2], greater than 40 µM; in test [3] it was 1 µM; in test [4], greater than 10 µM; in test [5] it was greater than 100 µM; in test [6], greater than 20 µM. Further, the figures for the IC50 in test [7] and in test [8] were 93 µM and greater than 100 µM, respectively.

Consider `CC(=O)NN1Cc2cc3ccc4c(c3c(-c3ccc5c(c3)OCO5)c2C1=O)OCO4`, for which the EC50 in test [1] is 17 µM; in test [2], 40 µM; in test [3], 0.03 µM; in test [4] it was greater than 10 µM; in test [5] it was greater than 25 µM; in test [6], greater than 20 µM. Besides, the IC50 turned out to be 32 µM in test [7] and 25 µM in test [8].

Turning to `O=c1[nH][nH]c(=O)c2c(-c3ccc4c(c3)OCO4)c3c4c(ccc3cc12)OCO4`, the EC50 in test [1] was 1.4 µM; in test [2] it was 1.4 µM; in test [3], 0.03 µM; in test [4], greater than 10 µM; in test [5], 2.7 µM; in test [6], greater than 25 µM. Further, the IC50 in test [7] is 50 µM; in test [8], 16 µM.

On to `COC(=O)c1cc2ccc3c(c2c(-c2ccc4c(c2)OCO4)c1C(=O)OC)OCO3`, for which the EC50 was greater than 50 µM in test [1]; greater than 50 µM in test [2]; greater than 20 µM in test [3]; 10 µM in test [4]; greater than 28 µM in test [5]; greater than 20 µM in test [6]. The IC50 in test [7] stood at 50 µM; in test [8] it was 28 µM.

Consider `O=C1OCc2c1cc1c(Br)cc3c(c1c2-c1ccc2c(c1)OCO2)OCO3`, for which the half-maximal effective concentration (EC50) was greater than 50 µM in test [1]; greater than 50 µM in test [2]; greater than 40 µM in test [3]; greater than 10 µM in test [4]; greater than 100 µM in test [5]; greater than 15 µM in test [6]. Further, the values for the IC50 in test [7] and in test [8] were 100 µM and greater than 100 µM, respectively.

Consider `Nc1ccn([C@H]2CC[C@@H](CO)O2)c(=O)n1` [ZALCITABINE], for which the EC50 in test [5] was found to be 0.8 µM. Further, the IC50 in test [7] stood at 5 µM; in test [8] it was 70 µM.

Consider `COc1ccc(-c2c(C(=O)O)c(C(N)=O)cc3ccc4c(c23)OCO4)cc1OC`, for which the EC50 in test [1] is 0.8 µM; in test [2] it was greater than 3 µM; in test [3], 0.8 µM; in test [4] it was 3 µM; in test [5], greater than 10 µM; in test [6] it was greater than 20 µM. Further, the figures for the IC50 in test [7] and in test [8] were 3 µM and 10 µM, respectively.

As for `O=C1NC(=O)c2c1cc1ccc3c(c1c2-c1ccc2c(c1)OCO2)OCO3`, in test [3], the EC50 is greater than 10 µM.

`COc1ccc(-c2c3c(cc4ccc5c(c24)OCO5)C(=O)NC3)cc1OC`: the EC50 in test [1] is 0.6 µM; in test [2], 0.5 µM; in test [3], greater than 10 µM; in test [4], 3 µM; in test [5], greater than 16 µM; in test [6], greater than 20 µM. Moreover, the IC50 was 5 µM in test [7] and 16 µM in test [8].

On to `CN1Cc2c(cc3ccc4c(c3c2-c2ccc3c(c2)OCO3)OCO4)C1=O`, for which the EC50 in test [1] was 0.67 µM; in test [2], 1 µM; in test [3] it was greater than 20 µM; in test [4], greater than 3 µM; in test [5], greater than 8 µM; in test [6], greater than 20 µM. Further, the figures for the IC50 in test [7] and in test [8] were 6 µM and 8 µM, respectively.
